This is an account of results in PMC3458564 (Nucleic Acids Research, 2012).

One data set addresses E. coli SSB (Escherichia coli, UniProt P0AGE0). In words: Escherichia coli SSB FP assay. It counts as binding.
The test system of data set [1] is HCV RLuc replicon in Huh7.5 cells. Description: HCV Renilla luciferase subgenomic replicon assay. In kind it is cell-based. The settings on record: Hepatitis C virus, Huh7.5, 72 h, read-out: HCV replicon IC50 ± SD.
A further data set deals with T1, NS3h (Hepatitis C virus genotype 1b, UniProt Q9WMX2).
T1 sequence (Q9WMX2 1193-1657 limits assumed): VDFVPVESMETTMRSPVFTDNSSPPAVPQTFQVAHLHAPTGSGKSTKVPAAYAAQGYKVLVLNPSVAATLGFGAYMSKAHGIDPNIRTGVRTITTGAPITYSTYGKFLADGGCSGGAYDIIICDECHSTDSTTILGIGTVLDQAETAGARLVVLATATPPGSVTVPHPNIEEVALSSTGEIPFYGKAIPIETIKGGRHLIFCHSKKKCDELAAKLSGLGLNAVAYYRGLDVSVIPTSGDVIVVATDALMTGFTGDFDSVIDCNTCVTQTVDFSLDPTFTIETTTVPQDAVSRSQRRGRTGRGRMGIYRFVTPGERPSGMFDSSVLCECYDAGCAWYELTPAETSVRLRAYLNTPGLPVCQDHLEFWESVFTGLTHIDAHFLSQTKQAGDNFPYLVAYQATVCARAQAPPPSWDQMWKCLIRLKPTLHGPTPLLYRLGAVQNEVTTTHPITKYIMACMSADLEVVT
In words: NS3h ATP hydrolysis. The conditions noted are these: preliminary. It counts as biochemical.

Data set [2] can be described thus: Cell Titer-Glo cell viability assay. The conditions noted are these: human, Huh-7.5 cells. In kind it is cell-based. Put shortly: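 Huh-7.5 cells carrying a stable HCV Renilla luciferase replicon, seeded at 10 000 cells/well, attached 4–5 h in DMEM with 10% FBS, glutamine, penicillin/streptomycin and non-essential amino acids. Test compound added in DMSO (0.5% final). Incubated 72 h at 37°C, 5% CO2. Cells washed, lysed by shaking in medium plus CellTiter-Glo, 30 min at 23°C. Luminescence read 1 s, normalized to DMSO-only. Triplicates.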
Background: ATP-based viability assays read luminescence as a measure of living cells.

For data set [3], the target named is T2, HCV NS3h (Hepatitis C virus genotype 1b, UniProt Q9WMX2). In words: biochemical. The settings on record: for Cy5-dT15-NS3h Binding % Inhibition (LOPAC screen): LOPAC samples at 100 µM, 100 µM. In kind it is binding.
Data set [4] has as its target T2, HCV NS3h. Description: NS3h molecular beacon-based helicase assay. It counts as biochemical. The settings on record: for IC50: n=3.
The target of the next data set is SSB (Escherichia coli, UniProt P0AGE0 1-178). Description: fluorescence polarization. (In general: Fluorescence polarisation rises when a labelled molecule tumbles more slowly, as on binding a larger partner.)
[5] abbreviates: NS3h helicase assays DNA IC50 ± SD, DNA substrate.
Setting [6] is: NS3h helicase assays RNA IC50 ± SD, RNA substrate.

Structures can show the parent of a compound that is named as a salt.

Chain of E. coli SSB (P0AGE0 2-178 limits assumed): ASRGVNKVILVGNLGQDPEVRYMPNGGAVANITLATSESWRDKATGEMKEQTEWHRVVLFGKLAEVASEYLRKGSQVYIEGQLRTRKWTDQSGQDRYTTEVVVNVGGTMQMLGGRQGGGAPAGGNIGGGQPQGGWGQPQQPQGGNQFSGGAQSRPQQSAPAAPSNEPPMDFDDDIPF
Chain of SSB (P0AGE0 whole entry): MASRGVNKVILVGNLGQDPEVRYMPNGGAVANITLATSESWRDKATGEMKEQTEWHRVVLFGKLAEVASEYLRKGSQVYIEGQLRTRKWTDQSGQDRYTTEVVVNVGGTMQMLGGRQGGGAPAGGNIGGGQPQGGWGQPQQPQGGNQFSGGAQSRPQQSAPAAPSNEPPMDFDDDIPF

Usually IC50 stands for the concentration needed to halve the response being measured. For orientation: CC50 means the concentration at which the toxic effect on the cells reaches its halfway point. With `O=C(O)C1=CC(=C(c2ccc(O)c(C(=O)O)c2)c2ccc(O)c(C(=O)O)c2)C=CC1=O` [ATA, aurintricarboxylic acid], the IC50 against E. coli SSB was determined as 1 ± 0.1 µM; in data set [1] it was 98 ± 30 µM; against HCV NS3h [3], 1.4 ± 0.1 µM; against HCV NS3h [4] (setting [5]) it was 0.6 ± 0.1 µM; against HCV NS3h [4] (setting [6]) it was 0.8 ± 0.2 µM. Also, the “ability of NS3h to cleave ATP in the absence of DNA or RNA” value at NS3h was “inhibits”. The molecule also came in with a 50% cytotoxic concentration (CC50) at 72 h in data set [2] above 100 µM. Also, the “Cy5-dT15-NS3h Binding % Inhibition (LOPAC screen)” value on HCV NS3h [3] is given as “more than 60%”.

As to `CN1CCN(c2ccc3[nH]c(-c4ccc5[nH]c(-c6ccc(O)cc6)nc5c4)nc3c2)CC1` [H33258], the “effect on FP-based NS3h binding assay” value at HCV NS3h [3] was “increased polarization”.

Take `CCCN(CCCN(C)C)c1cc(/C=C2/Sc3ccccc3N2C)c2ccccc2[n+]1-c1ccccc1` [SYBR green I]: on HCV NS3h [4], the “effect on MBHA” value is reported as “inhibit”.

In the case of `Cc1ccc(C(=O)Nc2ccc(S(=O)(=O)O)c3cc(S(=O)(=O)O)cc(S(=O)(=O)O)c23)cc1NC(=O)c1cccc(NC(=O)Nc2cccc(C(=O)Nc3cc(C(=O)Nc4ccc(S(=O)(=O)O)c5cc(S(=O)(=O)O)cc(S(=O)(=O)O)c45)ccc3C)c2)c1` [Suramin, suramin sodium salt], the half-maximal inhibitory concentration (IC50) is 0.3 µM against E. coli SSB; 38 ± 9.3 µM in data set [1]; 3.6 ± 0.3 µM on HCV NS3h [3]; 3.7 ± 0.7 µM against HCV NS3h [4] (setting [5]); 8.9 ± 2 µM against HCV NS3h [4] (setting [6]). The same molecule came in with a CC50 at 72 h in data set [2] above 50 µM. Besides, the “Cy5-dT15-NS3h Binding % Inhibition (LOPAC screen)” value at HCV NS3h [3] is listed as “more than 60%”.

Take `CN1/C(=C/C=C/c2cc[n+](CCC[N+](C)(C)C)c3ccccc23)Sc2ccccc21.[I-].[I-]` [TO-PRO3]: the “effect on FP-based NS3h binding assay” value at HCV NS3h [3] is “increased polarization”.

As to `CC(=O)NCC(=O)O.CC(=O)NCC(=O)O.N=C(N)c1ccc(N=NNc2ccc(C(=N)N)cc2)cc1` [berenil], the “effect on MBHA” value on HCV NS3h [4] is on record as “inhibit”.

Take `Cn1cc(NC(=O)c2cc(NC(=O)CN=C(N)N)cn2C)cc1C(=O)NCCC(=N)N` [netropsin]: at HCV NS3h [4], the “effect on MBHA” value is “inhibit”.

For `Nc1ccc2cc3ccc(N)cc3nc2c1` [proflavin], the “effect on MBHA” value on HCV NS3h [4] was “inhibit”.

With `Nc1ncnc2c1ncn2[C@@H]1O[C@H](COP(=O)(O)CP(=O)(O)OP(=O)([O-])[O-])[C@H](O)C1O.[Li+].[Li+]` (stereo partly drawn) [α,β-methylene ATP, alpha,beta-Methylene adenosine 5'-triphosphate dilithium], the “effect on FP-based NS3h binding assay” value on HCV NS3h [3] is “did not inhibit”.

TTTTTTTTTTTTTTT (ssDNA) [Cy5-dT15]: the “apparent K (half saturation)” value in the data set with SSB was determined as 9.6 ± 2 nM.
